# This is one part of a sample in which hits are shown more often than they occur.
# V-ATPase pHluor: yeast V-ATPase proton transport regulation by pHLuorin; S. cerevisiae, pHLuorin cytosolic pH fluorescence; response, % at 10 µM; actives 0.37% (n = 350,000); in the data active = response mostly above about 7.3%, no sharp cut-off; inactive = mostly below about 5.4%; also: actives read high
# CHOP inh: inhibitors of CHOP induction in ER stress response; CHO-K1 CHOP-promoter luciferase, tunicamycin-induced, 15-18 h; inhibition, % at 10 µM; actives 3.8% (n = 220,000);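 active = compounds that reduced the stress-induced luciferase reporter signal by more than about 70% of percent inhibition, limit read from the data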;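 also: 0% = tunicamycin plus vehicle and 100% = wells without tunicamycin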
# Tb MetRS inh: blocks T. brucei methionyl-tRNA synthetase activity. purified T. brucei MetRS, ATP depletion, Kinase-Glo luminescence. inhibition, % at 11.9 µM. actives 0.4% (n = 360,000). AID 624268;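 active = inhibition above a per-plate cutoff of the control wells' mean inhibition plus 3 SD, cut at about 5.5% in these data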;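 also: 0% = DMSO wells median and 100% = median of wells with control inhibitor compound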
#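 System: purified T. brucei MetRS enzyme / Detection: Kinase-Glo luciferase luminescence reporting remaining unconsumed ATP / Medium: HEPES buffer with MgCl2, KCl, DTT, spermine, BSA, pyrophosphatase / Replication: singlicate, one well per compound / Evaluation: percent inhibition relative to median high and low control wells / Schedule: 2 h aminoacylation at 25 °C after 15 min preincubation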
# UPR CHOP act: apoptotic UPR (CHOP) activation; actives 0.34% (n = 330,000); AID 449763; CHO-CHOP luciferase reporter, luminescence; percent of tunicamycin response over DMSO baseline; activation, % at 10 µM;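 active = at 10 µM dose, activation of 40% or more, normalized to positive control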;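 also: 100% = tunicamycin at 10 µg/mL and 0% = DMSO alone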
#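 Evaluation: % reporter activation, DMSO baseline versus tunicamycin full activation; System: CHO-CHOP luciferase reporter cell line; Input: 500 cells/well; Incubation: 6 h compound treatment, 37 °C; Measured by: Steady-Glo luciferase luminescence; Dosing: one dose, 10 µM in 0.5% DMSO; Buffer or medium: F12 medium, 10% FBS; Benchmarks: positive tunicamycin 10 µg/mL, negative DMSO alone.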
# UPR XBP1 act: adaptive UPR (XBP1) activation; CHO-XBP1 luciferase reporter, IRE1-XBP1 UPR activation, luminescence; percent of tunicamycin response, DMSO as zero; activation, % at 20 µM; actives 0.33% (n = 330,000); AID 463104;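 active = versus positive control, 20 µM dose yields 30% or more activation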;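 also: 100% = tunicamycin at 10 µg/mL and 0% = DMSO only wells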
#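 Assay system: IRE1-XBP1 luciferase reporter CHO line. Input: 1000 cells/well. Buffer or medium: F12 with 10% serum. Doses: 20 µM, 1% DMSO. Times: overnight seeding at 37 °C, 6 h compound treatment at 37 °C. Technique: Steady-Glo luciferase glow luminescence, 10 min after reagent addition.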
# CHOP inh conf: confirmation of CHOP induction inhibitors | shares compounds with CHOP inh | actives 45% (n = 2,100) | CHO-CHOP promoter luciferase reporter, tunicamycin-induced, luminescence | inhibition, % at 10 µM;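 active = mean of three repeat readings of reporter signal inhibition above a set limit, cut at about 70% in these data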;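 also: 0% = tunicamycin plus vehicle and 100% = wells lacking tunicamycin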
# Numbers without * were called inactive; · = not tested or not shown.
SMILES,V-ATPase pHluor,CHOP inh,Tb MetRS inh,UPR CHOP act,UPR XBP1 act,CHOP inh conf
Cc1ccc(/C=N/Nc2nncc(-c3ccccc3)n2)o1,3,-1,-1,3,-3,·
Nc1cccc2c1C(=O)N(C(=O)/C=C/c1ccc(F)cc1)C2=O,-10,103*,-1,5,1,-111
Cc1cc(/C=N/n2cnnc2)c(C)n1-c1ccc(Cl)cc1,-5,12,0,-1,2,·
Cc1nc(C)c(C(=O)NNS(=O)(=O)c2ccc3ccccc3c2)s1,0,42,0,-4,-4,·
C=CCc1cccc(/C=N/NC(=O)CCC(=O)Nc2ccc(F)cc2)c1O,3,102*,1,-2,-3,29
COc1ccc(C(C(=O)NC2CCCCC2)N(C(=O)CCl)c2cccc(Cl)c2)cc1 (stereo not drawn),0,106*,-2,·,·,104*
N#C/C(=C\c1ccc(OC(=O)c2ccc(Cl)s2)cc1)c1nc2ccccc2[nH]1,-2,107*,0,9,18,34
CC(C)CC(=O)Nc1nnc(SCC(=O)Nc2nccs2)s1,-1,·,0,1,1,·
Clc1ccc2c(N/N=C/c3ccccc3Br)ccnc2c1,-4,100*,0,13,13,77*
CCCCCOC(=O)Nc1ccc(S(=O)(=O)Nc2cccc([N+](=O)[O-])c2)cc1,-3,109*,0,2,0,27
Cc1ccc(NS(=O)(=O)c2c(C)[nH]c(C)c2C(=O)N2CCCC2)cc1Cl,0,·,4,0,5,·
Cc1cc(/C=N/Nc2nc(N)ncc2[N+](=O)[O-])c(C)n1-c1cccc(C(F)(F)F)c1,·,98*,·,8,17,96*
CCOC(=O)c1c(COc2ccccc2)oc2ccc(O)cc12,·,·,·,2,-1,·
N/C(=N\c1nc(CSc2nc3ccccc3s2)cc(=O)[nH]1)Nc1ccc(F)cc1,-1,99*,0,2,19,18
Cc1ccc(C(C)C)c(OCC(=O)N/N=C/C2CCCCC2)c1,2,101*,1,0,-4,70*
Cc1ccc(Cn2nc(C)c(NC(=O)c3cc(-c4ccc5c(c4)OCO5)on3)c2C)cc1,·,106*,·,2,-1,68
O=C(COC(=O)Cc1c(Cl)cccc1Cl)Nc1ccc(OC(F)(F)F)cc1,6,109*,0,1,-2,86*
C=CC[C@@H](CC(=O)N[C@@H](CO)Cc1ccccc1)C(=O)N[C@@H](COC(=O)[C@H](CC=C)CC(=O)OC(C)(C)C)Cc1c[nH]c2ccccc12,-3,·,0,1,-2,·
N#C/C(=C\c1ccc(OC(=O)c2ccc(Br)s2)cc1)c1nc2ccccc2[nH]1,-19,100*,-1,·,·,39
Cc1ccc(SCc2nc3ccccc3n2CC(=O)Nc2ccccc2)cc1,-1,34,2,0,-1,·
COc1cccc(-c2cccc3c2NC(=O)C3(C)Cc2cccc(F)c2)c1 (stereo not drawn),·,·,-1,·,·,·
CC1CCN(C(=O)COC(=O)C2CCN(S(=O)(=O)c3ccc4c(c3)OCCO4)CC2)CC1,0,·,-1,1,6,·
N#Cc1ccc(-c2cccnc2)nc1SCC(=O)Nc1sc2c(c1C#N)CCC2,5,56,0,0,10,·
Cc1ccc(C)c(NC(=S)NC(NC(=O)Cc2ccccc2)C(Cl)(Cl)Cl)c1 (stereo not drawn),1,103*,-1,1,-3,25
COc1ccc2oc(=O)c(-c3cn4ccc(C)cc4n3)cc2c1,-4,97*,-1,4,1,-30
SMILES,V-ATPase pHluor,CHOP inh,Tb MetRS inh,UPR CHOP act,UPR XBP1 act,CHOP inh conf
Oc1ccc(/C=N/N2CCN(C3c4ccccc4-c4ccccc43)CC2)c(O)c1,2,100*,0,-2,-3,112*
CCOC(=O)c1sc(NC(=O)Nc2ccc(Cl)cc2)cc1C,3,108*,2,14,4,30
O=C(Oc1cccc2ccccc12)c1cc(Cl)nc2ccccc12,9,25,-2,2,3,·
O=C(c1nnsc1S(=O)c1ccc(Cl)cc1)N1CCOCC1 (stereo not drawn),-1,107*,0,-10,-10,54
COC(=O)c1cc2sc(Cl)cc2n1CC(=O)Nc1cccc(SC)c1,-4,99*,0,0,-1,-3
Oc1ccc(-c2nnc(SCC3CCCCC3)o2)cc1,0,107*,-1,6,10,35
O=C(Oc1ccc(O)cc1)C12CC3CC(CC(C3)C1)C2,0,106*,0,-2,1,116*
CC(=O)c1cc2c(cc1NC(=O)CN1CCN(c3ccc(F)cc3)CC1)OCO2,-7,97*,-1,-3,3,19
N#Cc1ccc(NC(=S)N2CCC3CC2c2cc(-c4ccc5c(c4)OCO5)ccc23)cc1 (stereo not drawn),·,·,0,·,·,·
CCc1nc2c(OCCn3cccc3)cccn2c1N(C)C(=O)c1ccco1,·,·,0,·,·,·
COc1ccccc1CNC(=O)c1c(N)n(CCCN2CCOCC2)c2nc3ccccc3nc12,1,96*,0,·,·,40
O=C(N=Nc1c(O)n(Cc2ccccc2)c2ccccc12)c1cc2ccccc2cc1O,-2,106*,-1,·,·,95*
CC(=O)Nc1ccc(N(C(=O)CNC(=O)c2cccs2)C(C(=O)NCC2CCCO2)c2ccccc2)cc1 (stereo not drawn),-4,·,-1,2,-3,·
NNC(=O)Cn1c(COc2ccc(Cl)cc2)nc2ccccc21,-1,-23,0,1,0,·
CCOC(=O)C1=C(O)/C(=C/c2ccc(CNC(=O)C(=O)Nc3ccc(C)cc3)o2)N=C1C,4,106*,0,-3,-2,109*
C=CCn1c(Cc2ccccc2)n[nH]c1=S,-2,-4,-1,1,-1,·
O=C(CN1c2ccccc2Sc2ccccc21)NNC(=O)Nc1ccc(Cl)cc1,-1,100*,2,2,0,27
OC(COCc1ccccc1)Cn1cnc2ccccc21 (stereo not drawn),-7,0,-2,-1,0,·
O=C(CSc1nc2ncc(Cl)cc2[nH]1)NCCc1ccc(F)cc1,0,10,2,1,2,·
CCOC(=O)CSc1nnc(NC(=O)CN2CCCCC2)s1,-4,·,-1,0,-1,·
COc1ccc2c(c1)c1ncn(CCN3CCCCC3)c(=O)c1n2C,-4,43,0,-3,-2,·
CC[n+]1c(/C=C2\Sc3ccccc3N2C)ccc2cccc(C)c21,2,104*,0,·,·,110*

# High-throughput results as filed in PubChem.
